Data: ChEMBL document CHEMBL2440101, “Total syntheses and cytotoxicity of kealiiquinone, 2-deoxy-2-aminokealiiquinone and analogs” (Bioorg Med Chem Lett, 2013)

What follows are compounds tested on MCF7 (assay: Cytotoxicity against human MCF7 cells after 96 hrs by MTT assay). Settings: MCF7, 96 h.
Assay type: functional, cell-based
In short: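 MCF7 breast cancer cells; MTT growth assay with cisplatin as positive control. IC50 taken from cytotoxicity (concentration-response) plots and reported with SEM.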
COC1=C(OC)C(=O)c2c(cc3c([nH]c(=O)n3C)c2-c2ccc(OC)cc2)C1=O was tested, and the IC50 was 91.9 µM.
With COC1=C(OC)C(=O)c2c(cc3c(nc(N)n3C)c2-c2ccc(OC)cc2)C1=O the IC50 was 43.8 µM.
COc1ccc(-c2c3cc(OC)c(OC)cc3cc3c2nc(N)n3C)cc1 showed an IC50 of 28.8 µM.
For COc1ccc(-c2c3nc(N)n(C)c3cc3cc(OC)c(OC)c(OC)c23)cc1, the IC50 was > 100 µM.
With COc1ccc(-c2c3cc(OCc4ccccc4)c(OC)cc3cc3c2ncn3C)cc1 the IC50 was 92 µM.
COc1ccc(-c2c3cc(OC)c(OC)cc3cc3c2ncn3C)cc1 gave an IC50 of 28 µM.
For COc1ccc(-c2c3ncn(C)c3cc3cc(OC)c(OC)c(OC)c23)cc1, the IC50 was 99.8 µM.
COC1=C(OC)C(=O)c2c(cc3c(ncn3C)c2-c2ccc(OC)cc2)C1=O showed an IC50 of 41.1 µM.
COc1ccc(-c2c3[nH]c(=O)n(C)c3cc3cc(OC)c(OC)c(OC)c23)cc1 gave an IC50 of 29.9 µM.
COc1ccc(-c2c3cc(OC)c(OC)c(OC)c3cc3c2nc(N)n3C)cc1 was tested, and the IC50 was 22.7 µM.
COc1ccc(-c2c3cc(OC)c(OC)c(OC)c3cc3c2ncn3C)cc1 showed an IC50 of 68.2 µM.
COc1ccc(-c2c3cc(O)c(OC)cc3cc3c2ncn3C)cc1 was tested, and the IC50 was > 100 µM.
Compound COc1ccc(-c2c3cc(O)c(OC)cc3cc3c2[nH]c(=N)n3C)cc1 [KEALIININE A] has an IC50 of 23.4 µM.
